Source: ChEMBL document CHEMBL1156303, “Synthesis and SAR of N-(4-(4-alklylpiperazin-1-yl)phenyl)benzamides as muscarinic acetylcholine receptor subtype 1 (M1) anatgonists” (Bioorg Med Chem Lett, 2010)

Key:
[1] = target: T1, Muscarinic acetylcholine receptor M5 (Homo sapiens, UniProt P08912); experiment: Antagonist activity at human muscarinic M5 receptor expressed in CHO-K1 cells assessed as inhibition of acetylcholine-induced calcium mobilization; type: functional, cell-based
T1 sequence (P08912 whole entry): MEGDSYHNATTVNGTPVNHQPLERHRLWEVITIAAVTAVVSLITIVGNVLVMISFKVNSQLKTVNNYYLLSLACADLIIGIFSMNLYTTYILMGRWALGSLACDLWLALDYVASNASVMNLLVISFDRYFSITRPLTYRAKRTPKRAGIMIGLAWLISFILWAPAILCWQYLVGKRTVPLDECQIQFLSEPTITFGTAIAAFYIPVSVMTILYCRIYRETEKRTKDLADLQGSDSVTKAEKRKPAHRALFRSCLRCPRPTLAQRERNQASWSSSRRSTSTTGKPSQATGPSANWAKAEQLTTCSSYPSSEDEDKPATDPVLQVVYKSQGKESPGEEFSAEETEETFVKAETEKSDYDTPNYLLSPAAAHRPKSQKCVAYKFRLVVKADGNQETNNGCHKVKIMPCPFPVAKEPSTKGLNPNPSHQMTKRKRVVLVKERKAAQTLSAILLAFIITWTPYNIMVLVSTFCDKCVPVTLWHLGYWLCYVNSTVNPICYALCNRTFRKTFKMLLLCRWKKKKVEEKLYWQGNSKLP

[2] = target: T2, Muscarinic acetylcholine receptor M2 (Homo sapiens, UniProt P08172); experiment: Antagonist activity at human muscarinic M2 receptor expressed in CHO-K1 cells coexpressing Gqi5 chimeric G-protein assessed as inhibition of acetylcholine-induced calcium mobilization; type: functional, cell-based
T2 sequence (P08172 whole entry): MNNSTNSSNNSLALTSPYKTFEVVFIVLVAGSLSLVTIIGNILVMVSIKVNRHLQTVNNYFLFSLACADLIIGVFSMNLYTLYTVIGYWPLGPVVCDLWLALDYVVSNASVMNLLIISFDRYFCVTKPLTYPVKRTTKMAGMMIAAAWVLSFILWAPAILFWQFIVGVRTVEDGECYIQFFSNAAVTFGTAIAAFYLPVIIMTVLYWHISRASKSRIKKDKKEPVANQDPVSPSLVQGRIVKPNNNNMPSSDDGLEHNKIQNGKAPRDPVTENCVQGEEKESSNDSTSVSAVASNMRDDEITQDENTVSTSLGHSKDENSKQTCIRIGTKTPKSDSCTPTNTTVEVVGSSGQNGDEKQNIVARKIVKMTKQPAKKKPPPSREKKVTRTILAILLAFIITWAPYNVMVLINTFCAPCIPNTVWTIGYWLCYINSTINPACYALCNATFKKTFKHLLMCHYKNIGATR
Outline: (§1)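 Stable muscarinic cell lines (hM2 and hM4 stably transfected with Gqi5 chimera) plated overnight, then loaded with 2 µM Fluo-4 AM in HBSS with 20 mM HEPES and 2.5 mM probenecid, pH 7.4, for 45 min at 37°C. Dye replaced with assay buffer. Cells pre-incubated with compound at 10 µM or across a concentration-response curve, then challenged with sub-maximal acetylcholine or carbachol. Read-out: calcium mobilization.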

[3] = target: T3, Muscarinic acetylcholine receptor M1 (Homo sapiens, UniProt P11229); experiment: Antagonist activity at human muscarinic M1 receptor expressed in CHO-K1 cells assessed as inhibition of acetylcholine-induced calcium mobilization; type: functional, cell-based
T3 sequence (P11229 whole entry): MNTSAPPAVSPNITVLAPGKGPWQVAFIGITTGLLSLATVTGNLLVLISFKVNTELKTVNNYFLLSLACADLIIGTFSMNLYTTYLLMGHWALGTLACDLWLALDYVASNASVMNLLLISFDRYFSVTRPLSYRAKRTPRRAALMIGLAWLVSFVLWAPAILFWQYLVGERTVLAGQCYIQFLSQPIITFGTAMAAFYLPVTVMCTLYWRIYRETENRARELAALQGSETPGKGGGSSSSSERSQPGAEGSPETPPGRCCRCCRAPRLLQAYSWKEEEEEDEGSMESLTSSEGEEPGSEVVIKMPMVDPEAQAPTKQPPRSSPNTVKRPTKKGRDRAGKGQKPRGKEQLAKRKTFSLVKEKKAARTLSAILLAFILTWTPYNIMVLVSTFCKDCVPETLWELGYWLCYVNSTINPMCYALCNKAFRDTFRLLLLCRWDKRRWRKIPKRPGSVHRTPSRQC

[4] = target: T4, Muscarinic acetylcholine receptor M4 (Homo sapiens, UniProt P08173); experiment: Antagonist activity at human muscarinic M4 receptor expressed in CHO-K1 cells coexpressing Gqi5 chimeric G-protein assessed as inhibition of acetylcholine-induced calcium mobilization; type: functional, cell-based; outline: as §1
T4 sequence (P08173 whole entry): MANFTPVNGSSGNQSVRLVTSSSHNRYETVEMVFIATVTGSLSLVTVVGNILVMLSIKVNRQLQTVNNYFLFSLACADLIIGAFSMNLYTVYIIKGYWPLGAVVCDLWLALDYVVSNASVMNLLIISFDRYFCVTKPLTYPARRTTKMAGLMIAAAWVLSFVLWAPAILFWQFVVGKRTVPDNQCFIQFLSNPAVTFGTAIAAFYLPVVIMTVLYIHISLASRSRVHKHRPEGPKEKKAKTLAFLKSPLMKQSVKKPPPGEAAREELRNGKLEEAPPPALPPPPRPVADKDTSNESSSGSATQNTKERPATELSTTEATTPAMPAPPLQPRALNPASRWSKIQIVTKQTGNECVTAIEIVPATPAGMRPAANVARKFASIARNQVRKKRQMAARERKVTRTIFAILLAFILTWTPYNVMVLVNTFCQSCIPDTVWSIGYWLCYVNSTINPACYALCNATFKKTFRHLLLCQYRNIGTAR

[5] = target: Muscarinic acetylcholine receptor M3 (Homo sapiens, UniProt P20309); experiment: Antagonist activity at human muscarinic M3 receptor expressed in CHO-K1 cells assessed as inhibition of acetylcholine-induced calcium mobilization; type: functional, cell-based
Sequence of Muscarinic acetylcholine receptor M3 (P20309 whole entry): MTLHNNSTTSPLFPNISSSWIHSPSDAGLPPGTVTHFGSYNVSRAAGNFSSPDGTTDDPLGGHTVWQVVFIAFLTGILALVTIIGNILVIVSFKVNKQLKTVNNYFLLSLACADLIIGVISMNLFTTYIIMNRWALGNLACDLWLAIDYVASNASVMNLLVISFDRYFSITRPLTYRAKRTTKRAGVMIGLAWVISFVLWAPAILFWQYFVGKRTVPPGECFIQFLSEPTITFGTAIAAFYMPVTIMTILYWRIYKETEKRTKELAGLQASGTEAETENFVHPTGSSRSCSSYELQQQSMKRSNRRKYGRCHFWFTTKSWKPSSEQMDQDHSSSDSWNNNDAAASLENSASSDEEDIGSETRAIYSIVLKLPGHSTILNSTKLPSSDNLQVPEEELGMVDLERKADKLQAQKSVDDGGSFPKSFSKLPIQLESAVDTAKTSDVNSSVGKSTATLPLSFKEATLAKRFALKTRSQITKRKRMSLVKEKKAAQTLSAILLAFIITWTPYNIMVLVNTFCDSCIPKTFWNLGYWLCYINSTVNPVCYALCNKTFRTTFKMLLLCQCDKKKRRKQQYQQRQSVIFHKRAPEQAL

[6] = target: T5, Muscarinic acetylcholine receptor M5 (Homo sapiens) (UniProt P08912); experiment: Antagonist activity at human muscarinic M5 receptor expressed in CHO-K1 cells assessed as inhibition of acetylcholine-induced calcium mobilization at 10 uM; type: functional, cell-based
T5 sequence (whole entry): T1 sequence (P08912 whole entry)

[7] = Selectivity ratio of muscarinic M3 receptor over muscarinic M2 receptor

SMILES | IC50 [1] [µM] | IC50 [2] [µM] | IC50 [3] [µM] | IC50 [4] [µM] | IC50 [5] [µM] | IC50 [6] [µM] | Selectivity ratio [7]
CCN1CCN(c2ccc(NC(=O)c3ccccc3OC)cc2Cl)CC1 | 1.3 | – | 0.82 | – | 5.6 | – | –
CCN1CCN(c2ccc(NC(=O)c3c(F)c(F)c(F)c(F)c3F)cc2Cl)CC1 | 0.83 | – | 0.35 | – | 3.7 | – | –
CCN1CCN(c2ccc(NC(=O)c3ccccc3)cc2Cl)CC1 | > 10 | > 10 | 3.2 | > 10 | > 10 | – | –
Cc1ccc(N2C[C@@H]3[C@H](C2)[C@H]3NC(=O)C(O)(c2ccccc2)C2CCCCC2)cc1 (stereo partly specified) | – | – | – | – | – | – | 20
CCN1CCN(c2ccc(NC(=O)c3ccc(OC)cc3)cc2Cl)CC1 | > 10 | – | 3.2 | – | > 10 | – | –

Now from value to compound, other results behind:

IC50 [1] [µM] | IC50 [2] [µM] | IC50 [3] [µM] | IC50 [4] [µM] | IC50 [5] [µM] | IC50 [6] [µM] | SMILES | Selectivity ratio [7]
4.1 | 2.7 | 0.49 | 1.5 | 4.2 | – | CCN1CCN(c2ccc(NC(=O)c3cc(C(F)(F)F)ccc3C(F)(F)F)cc2Cl)CC1 | –
> 10 | > 10 | 2.6 | 3.7 | > 10 | 10 | CCN1CCN(c2ccc(NC(=O)c3cc(C(F)(F)F)cc(C(F)(F)F)c3)cc2Cl)CC1 | –
2.3 | – | 0.96 | – | – | – | CCN1CCN(c2ccc(NC(=O)c3ccccc3Cl)cc2Cl)CC1 | –
> 10 | > 10 | 4.7 | > 10 | > 10 | – | CCN1CCN(c2ccc(NC(=O)c3ccc(F)c(F)c3)cc2Cl)CC1 | –
3.5 | – | 2.1 | – | > 10 | – | CCN1CCN(c2ccc(NC(=O)c3cccc(C)c3)cc2Cl)CC1 | –
4.1 | > 10 | 2.9 | 3.7 | 4.3 | – | CCN1CCN(c2ccc(NC(=O)c3cccc(C(F)(F)F)c3)cc2Cl)CC1 | –
6.9 | > 10 | 2.9 | > 10 | 3.7 | – | CCN1CCN(c2ccc(NC(=O)c3ccc(C)cc3)cc2Cl)CC1 | –
